ChEMBL document CHEMBL3877292, “Synthesis and evaluation of novel hybrids β-carboline-4-thiazolidinones as potential antitumor and antiviral agents” (Eur J Med Chem, 2016)

Tests used:
[1] = Cell cycle arrest in human 786-0 cells assessed as accumulation at S phase at 1.25 uM after 24 hrs by propidium iodide staining-based flow cytometry (Rvb=12.6+/-0.7%); type: functional
Method in brief: (§1)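 786-0 cells seeded at 3×10^4 cells/mL and grown 24 h, then serum-starved 24 h to synchronise. Treated in DMSO/RPMI for 24 h alongside DMSO vehicle and colchicine control. 1×10^5 cells in PBS were stained with propidium iodide for 20 min in the dark at room temperature, then analysed by flow cytometry. Results are mean ± standard error % cells from three experiments in triplicate; ANOVA/Tukey.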

[2] = Cell cycle arrest in human 786-0 cells assessed as accumulation at sub-G1 phase at 1.25 uM after 24 hrs by propidium iodide staining-based flow cytometry (Rvb=3.7+/-0.9%); type: functional; method in brief: as §1
[3] = Cell cycle arrest in human 786-0 cells assessed as accumulation at G2/M phase at 1.25 uM after 24 hrs by propidium iodide staining-based flow cytometry (Rvb=36.5+/-1.1%); type: functional; method in brief: as §1
[4] = Cell cycle arrest in human 786-0 cells assessed as accumulation at G1 phase at 1.25 uM after 24 hrs by propidium iodide staining-based flow cytometry (Rvb=47.1+/-1%); type: functional; method in brief: as §1
[5] = Cell cycle arrest in human 786-0 cells assessed as accumulation at G2/M phase at 12.5 uM after 24 hrs by propidium iodide staining-based flow cytometry (Rvb=36.5+/-1.1%); type: functional; method in brief: as §1
[6] = Antiproliferative activity against human MCF7 cells after 48 hrs by SRB assay; type: functional; conditions: MCF7, 48 h
Method in brief: (§2)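 Cells grown in RPMI 1640 with 5% FBS, with penicillin/streptomycin in experimental cultures. Exposed in triplicate to 0.25, 2.5, 25 and 250 µg/mL in DMSO/RPMI for 48 h at 37 °C under 5% CO2. Plates were TCA-fixed before (T0) and after treatment, then stained with sulforhodamine B and read at 540 nm. GI50 was obtained by non-linear regression against untreated growth. Doxorubicin served as positive control.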

[7] = Antiproliferative activity against human HT-29 cells after 48 hrs by SRB assay; type: functional; conditions: HT-29, 48 h; method in brief: as §2
[8] = Cytotoxicity against African green monkey Vero cells after 48 hrs by SRB assay; type: toxicity, cell-based; conditions: chlorocebus sabaeus
Method in brief: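 Vero (ATCC CCL81) cells grown in DMEM with 10% FBS and gentamicin at 37°C, 5% CO2. Cells exposed in triplicate to 1000, 500, 100, 10, 1 and 0.1 µg/mL, with untreated cells as control. Viability read by sulforhodamine B colorimetry. CC50 is the concentration giving 50% cytotoxicity.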

786-0 [9] = experiment: Induction of apoptosis in human 786-0 cells assessed as necrotic cells at 25 uM after 24 hrs by Annexin V/7-AAD staining based flow cytometry; type: functional
Method in brief: (§3)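 786-0 cells seeded at 3×10^4 cells/mL and grown 24 h at 37 °C under 5% CO2. Exposed to 25 µM in DMSO/RPMI for 15, 18 or 24 h against DMSO vehicle. Results are mean ± standard error from three experiments in triplicate.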

[10] = Antiproliferative activity against human NCI/ADR-RES cells after 48 hrs by SRB assay; type: functional; method in brief: as §2
786-0 [11] = experiment: Induction of apoptosis in human 786-0 cells assessed as late apoptotic or necrotic cells at 25 uM after 18 hrs by 7-AAD staining based flow cytometry; type: functional; method in brief: as §3
[12] = Antiproliferative activity against human 786-0 cells after 48 hrs by SRB assay; type: functional; conditions: 786-0, 48 h; method in brief: as §2
[13] = Antiproliferative activity against human OVCAR3 cells after 48 hrs by SRB assay; type: functional; conditions: OVCAR-3, 48 h; method in brief: as §2
[14] = Cell cycle arrest in human 786-0 cells assessed as accumulation at G1 phase at 6.25 uM after 24 hrs by propidium iodide staining-based flow cytometry (Rvb=47.1+/-1%); type: functional; method in brief: as §1
[15] = Selectivity index, ratio of CC50 for Herpes simplex type I KOS infected African green monkey Vero cells to EC50 for Herpes simplex virus type 1 KOS; type: toxicity, cell-based; conditions: Herpes simplex virus type 1 KOS infected Vero cells, read-out: Ratio CC50/EC50
Method in brief: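 SI calculated as CC50/EC50. CC50 is the 50% cytotoxic concentration on Vero cells by sulforhodamine B, tested in triplicate from 0.1 to 1000 µg/mL. EC50 is the concentration protecting 50% of cells against HSV-1, with acyclovir as HSV-1 standard and drug-free cells as control.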

[16] = Antiproliferative activity against human NCI-H460 cells after 48 hrs by SRB assay; type: functional; conditions: NCI-H460, 48 h; method in brief: as §2
[17] = Cell cycle arrest in human 786-0 cells assessed as accumulation at sub-G1 phase at 12.5 uM after 24 hrs by propidium iodide staining-based flow cytometry (Rvb=3.7+/-0.9%); type: functional; method in brief: as §1
[18] = Cell cycle arrest in human 786-0 cells assessed as accumulation at S phase at 12.5 uM after 24 hrs by propidium iodide staining-based flow cytometry (Rvb=12.6+/-0.7%); type: functional; method in brief: as §1
786-0 [19] = experiment: Induction of apoptosis in human 786-0 cells assessed as necrotic cells at 25 uM after 15 hrs by Annexin V/7-AAD staining based flow cytometry; type: functional; method in brief: as §3
786-0 [20] = experiment: Induction of apoptosis in human 786-0 cells assessed as late apoptotic or necrotic cells at 25 uM after 24 hrs by 7-AAD staining based flow cytometry; type: functional; method in brief: as §3
786-0 [21] = experiment: Induction of apoptosis in human 786-0 cells assessed as late apoptotic or necrotic cells at 25 uM after 15 hrs by 7-AAD staining based flow cytometry; type: functional; method in brief: as §3
[22] = Cell cycle arrest in human 786-0 cells assessed as accumulation at sub-G1 phase at 6.25 uM after 24 hrs by propidium iodide staining-based flow cytometry (Rvb=3.7+/-0.9%); type: functional; method in brief: as §1
Human alphaherpesvirus 1 = experiment: Antiviral activity against Herpes simplex type I KOS; type: functional; conditions: Human alphaherpesvirus 1, KOS
[23] = Cell cycle arrest in human 786-0 cells assessed as accumulation at S phase at 6.25 uM after 24 hrs by propidium iodide staining-based flow cytometry (Rvb=12.6+/-0.7%); type: functional; method in brief: as §1
786-0 [24] = experiment: Induction of apoptosis in human 786-0 cells assessed as necrotic cells at 25 uM after 18 hrs by Annexin V/7-AAD staining based flow cytometry; type: functional; method in brief: as §3
[25] = Cell cycle arrest in human 786-0 cells assessed as accumulation at G1 phase at 12.5 uM after 24 hrs by propidium iodide staining-based flow cytometry (Rvb=47.1+/-1%); type: functional; method in brief: as §1
[26] = Cell cycle arrest in human 786-0 cells assessed as accumulation at G2/M phase at 6.25 uM after 24 hrs by propidium iodide staining-based flow cytometry (Rvb=36.5+/-1.1%); type: functional; method in brief: as §1
[27] = Cytotoxicity against human 786-0 cells after 48 hrs by SRB assay; type: functional; conditions: 786-0, 48 h
Method in brief: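 Sulforhodamine B assay in RPMI 1640 with 5% FBS. Triplicate exposures to 0.25–250 µg/mL in DMSO/RPMI for 48 h at 37 °C under 5% CO2. T0 and treated plates were fixed with 50% TCA and absorbance read at 540 nm. Parameters: TGI is total growth inhibition; LC50 is the concentration killing 50% of cells. Doxorubicin served as control.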

In the case of `COc1cc2c(c(OC)c1OC)-c1ccc(OC)c(=O)cc1[C@@H](NC(C)=O)CC2`, the Activity [1] is reported as 11%, the Activity [2] is reported as 9% and the Activity [3] is reported as 61.7%. For the same compound, the Activity [4] was 18.3%.

With `CN(C)c1ccc(-c2nc(C(=O)N/N=C3/NC(=O)CS3)cc3c2[nH]c2ccccc23)cc1` the Activity [5] was 31.8%, the GI50 [6] was 2.93 µM and the GI50 [7] was 5.04 µM. It also gave a CC50 at 48 h [8] of 1740 µM, an Activity (786-0 [9]) of 38.7% and a GI50 [10] of 0.48 µM. For the same compound, the Activity (786-0 [11]) was 34.7%, the GI50 [12] was 1.6 µM and the GI50 [13] was 1.27 µM. It also gave an Activity [14] of 48.7%, a selectivity ratio [15] of 18 and a GI50 [16] of 1.44 µM. It also gave an Activity [17] of 15.3%, an Activity [18] of 12.4% and an Activity (786-0 [19]) of 3.6%. The Activity (786-0 [20]) was 36.6%, the Activity (786-0 [21]) was 3.9% and the Activity [22] was 2.3%. For the same compound, the EC50 (Human alphaherpesvirus 1) was 96.8 µM, the Activity [23] was 11.9% and the Activity (786-0 [24]) was 34.4%. It also gave an Activity [25] of 40.5%, an Activity [26] of 37% and a TGI [27] of 13 µM. It also gave a CC50 ([27]; read-out: LC50 (the source's name)) of 105 µM.
